The values that follow come from ChEMBL document CHEMBL4340525, “Tumor-Targeted Delivery of 6-Diazo-5-oxo-l-norleucine (DON) Using Substituted Acetylated Lysine Prodrugs” (J Med Chem, 2019).

Data set [1] in a line: Drug level in human P493B cells suspended in human plasma assessed as tumor cell to plasma ratio by measuring 6-diazo-5-oxo-L-norleucine formation at 20 uM measured after 1 hr by LC-MS/MS analysis relative to 6-diazo-5-oxo-L-norleucine alone. It is filed as ADME, cell-based. The essentials: (§1)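 Cells were grown in RPMI 1640 with 10% FBS, washed in DPBS and resuspended in human plasma at 10 million cells/mL. After 5 min preincubation at 37 °C, compound was added at 20 µM final for 1 h. The mix was centrifuged at 10 000g and the washed pellet and plasma were quantified separately. DON was read by LC-MS/MS after dabsyl chloride derivatisation, intact prodrug directly. Standard curves were made in naive cells or plasma.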

Data set [2] in a line: Stability in swine plasma assessed as parent compound remaining at 20 uM measured after 1 hr by LC-MS/MS analysis. To be noted: Sus scrofa, pig.
The nature of data set [3]: Prodrug conversion in human P493B cells suspended in human plasma assessed as 6-diazo-5-oxo-L-norleucine formation at 20 uM measured after 1 hr by LC-MS/MS analysis. It is filed as ADME, cell-based. The essentials:
as §1

The nature of data set [4]: Stability in human plasma assessed as parent compound remaining at 20 uM measured after 1 hr by LC-MS/MS analysis.
A short description of data set [5]: Drug level in human P493B cells suspended in human plasma assessed as tumor cell to plasma ratio by measuring 6-diazo-5-oxo-L-norleucine formation at 20 uM measured after 1 hr by LC-MS/MS analysis. It is filed as ADME, cell-based. Summed up:
as §1

Data set [6] is described as follows: Stability in human plasma suspended with human P493B cells at 20 uM measured after 1 hr by LC-MS/MS analysis. The data set is classed as ADME, cell-free. The essentials:
as §1

Data set [7] can be described thus: Stability in mouse plasma assessed as parent compound remaining at 20 uM measured after 1 hr by LC-MS/MS analysis.
Data set [8] is described as follows: Stability in swine jejunum at 20 uM measured after 1 hr by LC-MS/MS analysis. It is filed as ADME, tissue-based, Sus scrofa. To be noted: pig. Summed up:
(§2)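 Washed swine jejunum was diluted 10-fold in 0.1 M potassium phosphate buffer and probe-sonicated. Prodrug was spiked at 20 µM final and incubated 1 h at 37 °C with orbital shaking. Triplicate quench in acetonitrile with losartan internal standard. Percent parent remaining by LC-MS/MS peak-area ratio.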

A short description of data set [9]: Stability in swine liver homogenates assessed as parent compound remaining at 20 uM measured after 1 hr by LC-MS/MS analysis. To be noted: Sus scrofa, pig, tissue homogenate.
The nature of data set [10]: Stability in swine jejunum assessed as parent compound remaining at 20 uM measured after 1 hr by LC-MS/MS analysis. The data set is classed as ADME, tissue-based, Sus scrofa. The note with it: pig. Summed up: as §2
Data set [11] can be described thus: (§3) Antiproliferative activity against human P493B cells measured after 72 hrs by CellTiter 96 aqueous one solution cell proliferation assay. The data set is classed as functional, cell-based. The essentials:
(§4)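 P493B lymphoma cells seeded at 20 000 cells/well in growth medium. DMSO stocks added as a 1:10 serial dilution, final 0.2% DMSO. Cells grown 72 h with compound, then given CellTiter 96 AQueous reagent for 2 h and read by absorbance at 490 nm. EC50 obtained by nonlinear regression of log-transformed data.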

For the next data set, the species on record is Homo sapiens. The description is as §3. It is filed as functional, cell-based. The essentials: as §4
The nature of data set [12]: Drug level in human P493B cells suspended in human plasma assessed as tumor cell to plasma ratio at 20 uM measured after 1 hr by LC-MS/MS analysis. The data set is classed as ADME, cell-based. The essentials: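 P493B cells grown in RPMI 1640 with 10% FBS, then suspended in human plasma at 10 million cells/mL. Suspension preincubated 5 min at 37 °C, dosed to a final 20 μM, held 1 h at 37 °C, then spun to separate cells from plasma. DON and intact prodrug in pellet and plasma measured by LC-MS/MS; for DON, after dabsyl chloride derivatization. Ratio = cell DON/plasma DON.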

A short description of data set [13]: Prodrug conversion in human P493B cells suspended in human plasma assessed as 6-diazo-5-oxo-L-norleucine formation measured after 1 hr by HRMS analysis. It is filed as ADME, cell-based. Summed up:
(§5)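 Metabolite identification: compound was incubated 1 h with 10 million P493B cells suspended in 1 mL human plasma. Cell pellets were collected and metabolites identified by HRMS.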

Data set [14] can be described thus: Prodrug conversion in human P493B cells suspended in human plasma assessed as (S)-isopropyl 2-amino-6-diazo-5-oxohexanoate formation measured after 1 hr by HRMS analysis. The data set is classed as ADME, cell-based. The essentials:
as §5

Where only a bound is given, the exact number is not on record here.

`CC(=O)NCCCC[C@H](NC(=O)OC(C)(C)C)C(=O)N[C@@H](CCC(=O)C=[N+]=[N-])C(=O)OC(C)C`: in [1], the “fold change (FC)” value stood at 32. The Stability in data set [2] is given as 85%; in [4], 95%; in data set [6] it was “Stable”; in [7], 1%. Besides, in [3], the Drug metabolism result is given as “Metabolite_Detected”. In addition, in data set [5], the Ratio came to 13.
As for `CC(=O)NCCCC[C@H](NC(=O)OCC1c2ccccc2-c2ccccc21)C(=O)N[C@@H](CCC(=O)C=[N+]=[N-])C(=O)OC(C)C`, the Stability result in data set [8] was “Unstable”; in data set [2] it was 78%; in data set [9], 19%; in [4] it was 93%; in data set [7], 2%.
As for `CC(=O)NCCCC[C@H](NC(=O)[C@H](Cc1c[nH]c2ccccc12)NC(C)=O)C(=O)N[C@@H](CCC(=O)C=[N+]=[N-])C(=O)OC(C)C`, the Stability in [10] is on record as above 50%; in [2] it was 75%; in data set [9], 67%; in data set [4] it was 102%; in [6], “Stable”; in data set [7] it was 0%. Moreover, in data set [1], the “fold change (FC)” value is 30. Moreover, the Drug metabolism result in data set [3] was “Metabolite_Detected”. For the same compound, the Ratio in [5] was found to be 11.
In the case of `CC(=O)NCCCC[C@H](NC(=O)[C@@H](N)Cc1c[nH]c2ccccc12)C(=O)N[C@@H](CCC(=O)C=[N+]=[N-])C(=O)OC(C)C`, the Stability entry in data set [8] is listed as “Unstable”; in data set [2], 19%; in data set [9], 0%; in data set [4], 7%; in data set [7], 0%.
Take `CCCCCCCC(=O)N[C@@H](CCCCNC(C)=O)C(=O)N[C@@H](CCC(=O)C=[N+]=[N-])C(=O)OC(C)C`: the Stability in data set [10] is on record as above 50%; in data set [2], 91%; in [4] it was 95%; in data set [7], 0%.
On the same counts, the results for `CC(=O)NCCCC[C@H](NC(=O)OC12CC3CC(CC(C3)C1)C2)C(=O)N[C@@H](CCC(=O)C=[N+]=[N-])C(=O)OC(C)C` are above 50%, 77%, 100% and 4%.
As for `CC(=O)NCCCC[C@H](NC(=O)[C@@H]1Cc2ccccc2CN1C(C)=O)C(=O)N[C@@H](CCC(=O)C=[N+]=[N-])C(=O)OC(C)C`, the Stability in data set [10] is listed as above 50%; in data set [2], 98%; in data set [9], 72%; in [4] it was 110%; in data set [6] it was “Stable”; in [7], 0%. For the same compound, the “fold change (FC)” value in data set [1] came to 115. Also, the Drug metabolism in data set [3] came to 0.12 µM. Besides, in [5], the Ratio worked out at 46.
Take `CC(=O)NCCCC[C@H](NC(=O)[C@H](Cc1c[nH]c2ccccc12)NC(=O)C(C)(C)C)C(=O)N[C@@H](CCC(=O)C=[N+]=[N-])C(=O)OC(C)C`: the Stability entry is recorded as “Unstable” in data set [8], 95% in data set [2], 88% in data set [4] and 0% in [7].
Consider `CC(=O)NCCCC[C@H](NC(=O)Cc1c[nH]c2ccccc12)C(=O)N[C@@H](CCC(=O)C=[N+]=[N-])C(=O)OC(C)C`, for which the Stability is above 50% in data set [10]; 98% in data set [2]; 40% in data set [9]; 94% in [4]; 0% in data set [7].
The compound `[N-]=[N+]=CC(=O)CC[C@H](N)C(=O)O` [6-DIAZO-5-OXO-L-NORLEUCINE] registered an EC50 in data set [11] of 10 µM. Besides, the Activity result in the data set filed under Homo sapiens was “Dose-dependent effect”. Moreover, the Ratio in data set [12] turned out to be 0.4.
Turning to `CCCCCCCCCCCCCCCC(=O)N[C@@H](CCCCNC(C)=O)C(=O)N[C@@H](CCC(=O)C=[N+]=[N-])C(=O)OC(C)C`, the Stability entry in [8] is “Unstable”; in [2] it was 88%; in [4] it was 84%; in [7], 30%.
In the case of `CC(C)OC(=O)[C@@H](N)CCC(=O)C=[N+]=[N-]`, the Drug metabolism entry in data set [13] was “Metabolite_Detected”.
As to `CC(C)OC(=O)[C@H](CCC(=O)C=[N+]=[N-])NC(=O)[C@H](CCCCN)NC(=O)C12CC3CC(CC(C3)C1)C2`, the Drug metabolism result in data set [14] is “Metabolite_Detected”.
As to `CC(=O)NCCCC[C@H](NC(=O)[C@@H]1Cc2ccccc2CN1)C(=O)N[C@@H](CCC(=O)C=[N+]=[N-])C(=O)OC(C)C`, the Stability entry in [8] is “Unstable”; in data set [2], 62%; in [9] it was 0%; in data set [4], 95%; in data set [7], 0%.
